# Bioassay records deposited in PubChem BioAssay by several laboratories.
# Only some compounds are listed: those with a hit (about 2.6% of all), similar ones and a draw of the others.
# iPSC survival up = enhancers of human iPSC single-cell survival | 360,000 compounds, 0.044% hits | hiPSC single-cell survival, ATPlite luminescence; 100% = ROCK inhibitor wells, 0% = DMSO | survival enhancement, % at 20 µM | AID 602274; in the data active means survival enhancement above about 18%;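 further: cells exposed to compounds for 16 hours before the ATP read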
# MC4R ag barr = agonists of human melanocortin 4 receptor (MC4R) beta-arrestin | activation, % at 8.9 µM | P32245 | U2OS MC4R beta-arrestin complementation, luminescence; percent of melanotan II response, DMSO zero | 360,000 compounds, 0.98% hits | AID 540308;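 active means activation above a per-plate cutoff, the mean activation of sample wells on that plate plus 3 SD, cut at about 8% in these data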
# Exocytosis inh = lytic granule exocytosis inhibition | TALL-104 LAMP-1 surface exposure, flow cytometry; cells stimulated with thapsigargin and PMA | inhibition, % at 10 µM | 360,000 compounds, 0.66% hits;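 active means inhibition above about 55%, limit read from the data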
# MC4R antag cAMP = blocks human MC4R cAMP signaling | MC4R-expressing cells, MTII-stimulated cAMP, LANCE TR-FRET | inhibition, % at 6.5 µM | P32245 | 360,000 compounds, 0.48% hits;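 active means inhibition above its plate's cutoff, the mean of tested wells on that plate plus 3 SD, cut at about 29% in these data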;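 further: 0% = Melanotan II alone and 100% = Melanotan II plus saturating MCL0020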
#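 material = U2OS cells stably expressing human melanocortin 4 receptor (MC4R) | also added = Melanotan II challenge | dosing = single nominal compound dose of 6.5 µM | detection = TR-FRET with Eu-cAMP and labeled anti-cAMP, 671 nm | replication = singlicate | timing = compound 30 min, challenge 1 h, detection 1 h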
# Tb MetRS inh = blocks T. brucei methionyl-tRNA synthetase activity; purified T. brucei MetRS, ATP depletion, Kinase-Glo luminescence; inhibition, % at 11.9 µM; 360,000 compounds, 0.4% hits;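 active means inhibition above a per-plate cutoff of the control wells' mean inhibition plus 3 SD, cut at about 5.5% in these data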;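 further: 0% = DMSO wells median and 100% = median of wells with control inhibitor compound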
#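 Material: parasite MetRS enzyme / Replication: singlicate, one well per compound / Signal: luminescence of leftover ATP / Schedule: 2 h aminoacylation at 25 °C after 15 min preincubation / Medium: HEPES-MgCl2-KCl buffer plus DTT, spermine, BSA, pyrophosphatase / Doses: 11.9 µM single point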
# ABCB6 inh MLPCN = blocks the human ABCB6 transporter; Q9NP58; K562-ABCB6 porphyrin accumulation, flow cytometry, 1 h; active compounds read low; fluorescence ratio to DMSO, % at 10 µM; 360,000 compounds, 0.19% hits; AID 602162;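 active means fluorescence ratio to DMSO below 75%, the collection mean minus 3 SD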;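 further: signal is porphyrin accumulated inside mitochondria; 100% equals median channel fluorescence of DMSO control wells; lower ratio means ABCB6 inhibition with less porphyrin fluorescence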
# Exocytosis CP01 = lytic granule exocytosis inhibition | shares compounds with Exocytosis inh | TALL-104 cells, LAMP-1 externalization, flow cytometry; stimulated with PMA plus thapsigargin | inhibition, % at 10 µM | 1,500 compounds, 11% hits | AID 651954; in the data active means inhibition above about 60%;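 further: 0% = stimulated vehicle wells and 100% = unstimulated wells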
# Numbers without * were called inactive; x = no result given.
SMILES,iPSC survival up,MC4R ag barr,Exocytosis inh,MC4R antag cAMP,Tb MetRS inh,ABCB6 inh MLPCN,Exocytosis CP01
Cc1oc(-c2ccc(Cl)cc2)nc1CS(=O)CC(=O)NCCCN1CCN(Cc2ccccc2)CC1 (centres undefined),0,-1,75*,4,0,96,-8
Cn1cc(C=O)c2cc(S(=O)(=O)N3CCOCC3)ccc21,0,-1,-1,19,0,101,x
CCc1nc2sc(C(C)=O)c(N)c2c2c1CCCC2,2,3,64*,-6,0,98,-11
O=c1c2ccccc2sn1-c1ccc(S(=O)(=O)N2CCCCC2)cc1,0,-1,-5,-2,0,96,x
CC(C)(C)NC(=O)CN1C(=O)NC(c2ccccc2)(c2ccccc2)C1=O,0,2,85*,10,0,98,-4
Fc1ccccc1CSc1nnc(-c2cnccn2)n1Cc1ccco1,-1,1,-11,11,4,98,x
CCCN1C(=O)/C(=C/c2cc(C)n(C)c2C)SC1=Nc1ccc(OCC)cc1,10,-1,2,0,0,113,x
COC(=O)c1c(N2C(=O)[C@H]3[C@@H](C2=O)[C@]2(C(=O)Nc4c(C)cc(C)cc42)N2CCC[C@@H]32)sc(C)c1C,7,1,1,18,0,138,x
Cc1ccc(N(CC(=O)NC2CCCC2)C(=O)CNC(=O)c2cccs2)cc1C,0,0,-6,2,-1,84,x
Cc1ccsc1CN(C)C(=O)c1ccc(Oc2ccccc2)cc1,0,1,113*,20,-1,100,-14
COc1ccc(OC)c(Nc2nc(C3CC3)nc3c2nnn3Cc2ccccc2)c1,0,-2,60*,3,0,103,-5
CCOC(=O)Cc1ccc(NC(=O)c2cccc([N+](=O)[O-])c2)cc1,-1,-2,1,9,-1,115,x
COc1ccc(NC(=O)c2cc(-c3ccc(F)cc3OC(C)C)n[nH]2)c(OC)c1,5,-1,-6,4,0,92,x
COc1ccc(CN(C)C(=O)c2ccc(Oc3ccccc3)cc2)cc1F,0,0,67*,-2,0,91,-4
O=C(CN1C(=O)NC2(CCc3ccccc32)C1=O)Nc1ccccc1C(F)(F)F (centres undefined),7,-1,4,3,0,95,x
CC(C)(Oc1ccc(Cl)cc1)C(=O)NCC1CCCO1 (centres undefined),0,0,13,3,0,106,x
CC(=O)Nc1ccc(Nc2nc(-c3c(C)nc4ccccn34)cs2)cc1,0,-1,75*,-31,1,89,-4
COc1ccccc1OCCn1cc(C(=O)C(C)C)c2ccccc21,1,0,60*,1,0,94,-13
COc1cccc(CN2C(=O)[C@H]3Cc4c([nH]c5ccccc45)C(C)(C)N3C2=O)c1,-2,-1,78*,18,0,101,-9
COc1ccc(Cl)cc1NS(=O)(=O)c1cccc(C(=O)N2CC(C)OC(C)C2)c1 (centres undefined),0,-4,3,10,0,92,x
CN1CCN(c2cc(-c3ccccc3)nc3cc(-c4ccc(F)cc4)nn23)CC1,-1,3,103*,9,-1,98,100*
CSC(=NCc1ccco1)NC#N,0,1,-2,-3,-1,100,x
CC1=NN(c2ccc(Cl)cc2)C(=O)C1C(c1cccc(O)c1)c1c(C)[nH]n(-c2ccc(Cl)cc2)c1=O (centres undefined),1,-2,-2,-8,0,88,x
CCOc1ccc(OCC(O)CNC2CCN(Cc3ccccc3)CC2)cc1 (centres undefined),-3,2,3,5,0,98,x
COCCNC(=O)C1CCCN(Cc2ccc(C(C)C)cc2)CC1 (centres undefined),-2,0,68*,1,0,92,-4
SMILES,iPSC survival up,MC4R ag barr,Exocytosis inh,MC4R antag cAMP,Tb MetRS inh,ABCB6 inh MLPCN,Exocytosis CP01
Fc1ccc(-c2cc3nc(-c4ccccc4)cc(N4CCN(CCN5CCOCC5)CC4)n3n2)cc1,-2,2,73*,1,0,94,38
COc1ccccc1N(C(=O)c1snc(C(N)=O)c1N)C(C(=O)NCc1ccccc1)c1ccc(C)o1 (centres undefined),0,1,73*,2,-1,97,-6
CCCOc1ccc(C(=O)CCN2CCN(C(=O)OCC)CC2)cc1,-1,-5,60*,10,0,98,-13
COc1ccc(N2C(=O)CC(Sc3nnc(-c4ccccc4)o3)C2=O)cc1 (centres undefined),1,1,57*,23,-1,92,87*
Cn1c(SCc2cccc(C#N)c2)nc2ccccc2c1=O,1,2,71*,1,-1,89,-4
O=C(C1=C[C@@H](c2csc3ccccc23)C[C@@H](OCc2ccc(CO)cc2)O1)N1CCN(Cc2ccc3c(c2)OCO3)CC1,1,0,-4,8,3,99,x
CCN(CC)S(=O)(=O)c1ccc(N2CCCC2)c(NC(=O)c2ccc(OC)cc2OC)c1,2,-1,72*,6,0,87,-10
COc1ccc(OC)c(-c2csc(NC(=O)Cc3ccc(OC)c(OC)c3)n2)c1,1,1,64*,0,0,99,-4
COc1ccc(CC(=O)Nc2nc(-c3cc(OC)ccc3OC)cs2)cc1,3,4,1,17,0,95,x
COc1ccc(CN(C)CC(=O)Nc2ccccc2C(F)(F)F)cc1,-2,1,-2,16,-1,101,x
O=C(Cn1sc2ccccc2c1=O)Nc1ccc(F)cc1,-2,-3,64*,12,-1,100,104*
O=C(COC(=O)/C=C/c1ccc([N+](=O)[O-])cc1)NCc1ccccc1,1,2,-1,-6,0,94,x
COC(=O)C1=C(C)N(Cc2ccco2)C(=O)N[C@@H]1c1ccc(Br)cc1,3,0,56*,5,0,108,-4
CCOC(=O)C1(CCOc2ccccc2)CCN(Cc2ccc(OCC)c(CO)c2)CC1,0,-1,81*,5,-1,94,-12
CCN(C(=O)c1ccc(S(C)(=O)=O)cc1)C12CC3CC(CC(C3)C1)C2,1,-2,-2,2,1,97,x
COc1cc(NC(=O)c2cccs2)c(OC)cc1NC(=O)CCC(=O)Nc1cccc2ncccc12,1,-3,60*,5,0,97,-3
O=C(c1cccnc1)c1ncc(C(F)(F)F)cc1Cl,0,0,19,2,1,98,x
